We go through 24 molecules from ChEMBL document CHEMBL1132626 (J Med Chem, 1999).

For experiment [1], the target named is T1, Prostaglandin G/H synthase 2 (Homo sapiens, UniProt P35354).
T1 sequence (P35354 whole entry): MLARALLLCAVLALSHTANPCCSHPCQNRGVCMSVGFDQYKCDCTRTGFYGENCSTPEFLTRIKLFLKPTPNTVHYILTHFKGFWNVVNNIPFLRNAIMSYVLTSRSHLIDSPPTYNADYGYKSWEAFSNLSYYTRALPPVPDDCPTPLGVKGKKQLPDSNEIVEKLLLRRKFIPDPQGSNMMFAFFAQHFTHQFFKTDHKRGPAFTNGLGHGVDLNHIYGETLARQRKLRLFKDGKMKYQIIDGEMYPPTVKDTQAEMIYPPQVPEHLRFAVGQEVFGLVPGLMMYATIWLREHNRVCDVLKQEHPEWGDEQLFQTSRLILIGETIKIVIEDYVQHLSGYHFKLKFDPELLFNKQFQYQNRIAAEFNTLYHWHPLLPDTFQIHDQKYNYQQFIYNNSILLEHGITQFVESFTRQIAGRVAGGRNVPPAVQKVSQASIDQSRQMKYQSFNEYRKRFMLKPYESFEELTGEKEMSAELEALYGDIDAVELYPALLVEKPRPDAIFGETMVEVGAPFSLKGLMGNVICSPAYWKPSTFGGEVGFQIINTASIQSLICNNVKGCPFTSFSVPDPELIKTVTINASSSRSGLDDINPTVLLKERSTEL
Format: tissue-based, Blood.

Experiment [2] concerns the target T1, Prostaglandin G/H synthase 2. In kind it is cell-based, CHO.
Experiment [3] addresses T2, Prostaglandin G/H synthase 1 (Homo sapiens, UniProt P23219).
The target in experiment [4] is T2, Prostaglandin G/H synthase 1. Format: tissue-based, Blood.
Experiment [5] deals with Rattus norvegicus. Nature of the experiment: In vivo efficacy was evaluated using a carrageenan-induced rat paw edema model as ED50. In kind it is functional. Summed up:
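Male Sprague–Dawley rats (150–200 g) were fasted overnight and dosed po in vehicle (1% methocel or 5% Tween 80). After 1 h, baseline paw volume was measured by plethysmometry and 1% carrageenan in saline was injected subplantarly (500 µg/paw). Paw swelling was measured 3 h later and % inhibition calculated versus vehicle. ED50 used ≥4 dose points with 5 rats/group.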
Background: In the carrageenan paw model, swelling and tenderness develop within hours.

For experiment [6], the system named is Rattus norvegicus. Nature of the experiment: In vivo efficacy was evaluated using a LPS-induced rat pyresis model as ED50.
Experiment [7] concerns Rattus norvegicus. Nature of the experiment: Compound was tested for 10 days at 100 mg/kg/day in rats activity measured as Cr leakage; Clean. Format: functional, organism-based.
Experiment [8] has as its system Rattus norvegicus. Nature of the experiment: In vivo efficacy was evaluated in adjuvant arthritis(21 day). In kind it is functional. As to conditions: 504 h, read-out: ID50 (the source's name). The procedure, abridged: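 Arthritis was induced in female Lewis rats (7 weeks, 144–172 g) by intradermal left hind footpad injection of 0.5 mg Mycobacterium butyricum in light mineral oil; 10 rats/group. Secondary-paw volume, body weight and radiographs were recorded on days 0, 14 and 21. Analysis used two-factor repeated-measures ANOVA with Dunnett's test.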

Experiment [9] has as its system Rattus norvegicus. Nature of the experiment: In vivo efficacy was evaluated using a carrageenan-induced rat hyperalgesia model as ED50. Format: functional. The procedure, abridged: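 Male Sprague–Dawley rats (90–110 g) received intraplantar carrageenan (4.5 mg/paw). Compound was given orally 2 h after carrageenan. One hour later, the vocalization response to compression of the injected paw was measured with an algesiometer. ID50 was derived from at least four dose points.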

T2 sequence (P23219 whole entry): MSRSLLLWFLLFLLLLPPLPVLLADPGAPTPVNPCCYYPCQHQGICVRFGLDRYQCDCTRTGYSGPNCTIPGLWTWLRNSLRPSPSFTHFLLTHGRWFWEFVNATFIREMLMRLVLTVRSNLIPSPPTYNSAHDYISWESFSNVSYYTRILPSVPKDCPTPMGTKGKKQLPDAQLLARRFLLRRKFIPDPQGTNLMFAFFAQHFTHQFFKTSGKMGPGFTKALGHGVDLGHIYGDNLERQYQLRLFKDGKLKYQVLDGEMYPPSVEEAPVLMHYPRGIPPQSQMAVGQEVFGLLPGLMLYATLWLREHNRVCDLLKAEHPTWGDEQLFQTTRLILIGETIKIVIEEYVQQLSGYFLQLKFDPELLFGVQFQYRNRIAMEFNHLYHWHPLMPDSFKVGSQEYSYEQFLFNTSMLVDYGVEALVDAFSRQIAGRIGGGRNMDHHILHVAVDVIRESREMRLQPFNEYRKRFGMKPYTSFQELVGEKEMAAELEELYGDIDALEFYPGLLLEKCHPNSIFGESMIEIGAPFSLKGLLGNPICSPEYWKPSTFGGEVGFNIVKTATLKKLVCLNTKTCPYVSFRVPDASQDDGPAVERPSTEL

One may read the IC50 as the point on the concentration scale where inhibition reaches its midpoint. On to `CS(=O)(=O)c1ccc(C2=C(c3cc4ccccc4s3)C(=O)CC2)cc1`, for which the IC50 stood at 0.08 µM in experiment [1], 0.014 µM in experiment [2] and 0.1 µM in experiment [3].
Regarding `CS(=O)(=O)c1ccc(C2=C(c3ccc(F)c(F)c3)C(=O)CC2)cc1`, the IC50 worked out at 3.2 µM in experiment [4], 0.21 µM in experiment [1], 0.014 µM in experiment [2] and 1.7 µM in experiment [3].
Turning to `CS(=O)(=O)c1ccc(C2=C(c3cc(Cl)ccn3)C(=O)CC2)cc1`, the IC50 in [4] was 34 µM; in [1], 0.52 µM; in experiment [2], 0.19 µM; in [3], 27 µM. In experiment [5], this molecule had an ED50 of 2.5 mg/kg.
For `CS(=O)(=O)c1ccc(C2=C(c3cc(Cl)cc(Cl)c3)C(=O)CC2)cc1`, the IC50 in experiment [4] was over 100 µM; in [1], 0.28 µM; in [2], 0.014 µM; in [3], 9.2 µM. The same molecule came in with an ED50 in experiment [5] of over 10 mg/kg.
For `CS(=O)(=O)c1ccc(C2=C(c3cccc(F)c3)C(=O)CC2)cc1`, the IC50 stood at 0.34 µM in [1], 0.014 µM in experiment [2] and 6.6 µM in experiment [3]. The ED50 in experiment [5] came to 6.4 mg/kg.
Take `CS(=O)(=O)c1ccc(C2=C(c3ccc(F)cc3)C(=O)CC2)cc1`: the IC50 in experiment [4] was 3.7 µM; in experiment [1], 0.08 µM; in experiment [2] it was 0.019 µM; in experiment [3] it was 0.5 µM. Moreover, the ED50 in experiment [5] is 3 mg/kg.
With `CC(C)(C)C#CC1=C(c2ccc(S(C)(=O)=O)cc2)CCC1=O`, the IC50 in experiment [1] was 5.2 µM; in experiment [2] it was 0.15 µM; in experiment [3], over 100 µM.
With `CS(=O)(=O)c1ccc(C2=C(/C=C/c3ccc(F)cc3)C(=O)CC2)cc1`, the IC50 is 27 µM in [4], 0.5 µM in experiment [1] and 0.175 µM in experiment [2]. Moreover, in experiment [5], the ED50 is over 10 mg/kg.
As to `CS(=O)(=O)c1ccc(C2=C(c3cc(F)cc(F)c3)C(=O)CC2)cc1`, the IC50 in experiment [4] stood at 61 µM; in [1] it was 0.62 µM; in [2], 0.015 µM. Moreover, the ED50 came out at 0.8 mg/kg in [6], 2.6 mg/kg in [5], 4 mg/kg in experiment [8] and 3 mg/kg in [9]. Moreover, in [7], the Cr leakage result is reported as “Clean”.
Turning to `COc1ccncc1C1=C(c2ccc(S(C)(=O)=O)cc2)CCC1=O`, the IC50 stood at 0.09 µM in experiment [1], 0.15 µM in experiment [2] and 0.06 µM in [3].
`Cc1ccncc1C1=C(c2ccc(S(C)(=O)=O)cc2)CCC1=O`: the IC50 in [4] is 4.1 µM; in experiment [1] it was 0.45 µM; in experiment [2], 0.44 µM; in experiment [3], 5.5 µM.
In the case of `CS(=O)(=O)c1ccc(C2=C(c3ccccn3)C(=O)CC2)cc1`, the IC50 in experiment [1] is 9.8 µM; in experiment [2], 1.53 µM; in experiment [3], over 10 µM.
Molecule `Cc1ccc(-c2cc(C(F)(F)F)nn2-c2ccc(S(N)(=O)=O)cc2)cc1` [CELECOXIB] displayed an ED50 in [5] of 3.2 mg/kg.
The same measure, in the same setting: the figure for `CS(=O)(=O)c1ccc(C2=C(c3ccccc3)C(=O)OC2)cc1` [ROFECOXIB] is 1.7 mg/kg.
Take `CS(=O)(=O)c1ccc(C2=C(c3cncc(Br)c3)C(=O)CC2)cc1`: the figures for the IC50 in [1], in experiment [2] and in [3] were 1.7 µM, 0.3 µM and over 100 µM, respectively.
For `CS(=O)(=O)c1ccc(C2=C(c3cc(Br)ccn3)C(=O)CC2)cc1`, in that order: 0.47 µM, 0.63 µM and 18 µM.
For the molecule `CS(=O)(=O)c1ccc(C2=C(c3cncc(Cl)c3)C(=O)CC2)cc1`, the IC50 in experiment [4] and in experiment [3] was over 100 µM throughout. In addition, the ED50 in [5] turned out to be 1.3 mg/kg.
For `CS(=O)(=O)c1ccc(C2=C(C#Cc3ccccc3)C(=O)CC2)cc1`, the IC50 in experiment [1] was found to be 0.64 µM; in experiment [2], 0.006 µM.
Turning to `CS(=O)(=O)c1ccc(C2=C(c3ccc(Cl)c(F)c3)C(=O)CC2)cc1`, the IC50 in experiment [4] was 0.1 µM; in experiment [1], 0.15 µM; in [2], 0.015 µM; in experiment [3], 0.7 µM.
Regarding `CS(=O)(=O)c1ccc(C2=C(c3cc(Cl)c(Cl)c(Cl)c3)C(=O)CC2)cc1`, the IC50 in [1] is 0.93 µM; in experiment [2] it was 0.006 µM; in experiment [3], 2.5 µM.
With `CS(=O)(=O)c1ccc(C2=C(c3ccccc3)C(=O)CC2)cc1`, the values for the IC50 in experiment [4], in experiment [2] and in experiment [3] were 4.1 µM, 0.011 µM and 3.1 µM, respectively. Besides, in experiment [5], the ED50 was 10 mg/kg.
In the case of `CS(=O)(=O)c1ccc(C2=C(c3ccc(F)c(Cl)c3)C(=O)CC2)cc1`, the IC50 came out at 0.09 µM in experiment [1], 0.009 µM in [2] and 0.3 µM in [3].
Regarding `CS(=O)(=O)c1ccc(C2=C(Oc3cc(F)cc(F)c3)C(=O)CC2)cc1`, the IC50 in experiment [4] was 94 µM; in experiment [1] it was 1.1 µM; in experiment [2] it was 0.017 µM; in experiment [3], 2.7 µM. The same molecule yielded an ED50 in experiment [5] of 6.6 mg/kg.
Regarding `CS(=O)(=O)c1ccc(C2=C(c3cccnc3)C(=O)CC2)cc1`, the IC50 in experiment [4] was 73 µM; in experiment [1], 0.64 µM; in [2], 0.17 µM; in experiment [3], 34 µM. Moreover, the ED50 in [6] is 0.7 mg/kg; in [5], 1.7 mg/kg; in experiment [8], 0.6 mg/kg; in [9], 0.7 mg/kg. For the same molecule, the Cr leakage entry in experiment [7] was “Clean”.
